Experimental data gathered from unrelated publications.
Lines come from different studies, so protocols differ.

The half-life of `CSC1O[C@@H]([C@H](NC(=O)[C@H]2NC[C@@H]3C[C@H](CC(C)C)CCO[C@H]32)[C@H](C)Cl)C(O)[C@@H](O)[C@H]1O` (stereo partly drawn) is reported as 2.05 h (mouse, plasma; intravenous, 3 mg/kg, single dose).
`Cc1ccc2c(c1)C(=O)[C@]1(O)CCN(c3ccc4nc(C)ccc4c3)C1=N2.Cl` has a half-life of 10.5 h (mouse, brain; subcutaneous, 5 mg/kg).
For `Cc1ccc(OCC(=O)N[C@@H](Cc2c[nH]c3ccccc23)C(=O)OC(C)C)cc1`, the half-life was 6.1 h (male Sprague-Dawley mouse, plasma; oral, 20 mg/kg).
With `CN(C)C(=O)c1cc2cnc(Nc3ccc(-c4ccc5c(=O)cc(N6CCOCC6)oc5c4)cc3)nc2n1C1CCCC1.Cl` the half-life was 2.8 h (BALB/c mouse, plasma; intravenous, 2 mg/kg).
With `Cc1[nH]c(C)c(S(=O)(=O)Nc2ccc(C(F)(F)F)c(Cl)c2)c1C(=O)N1CCC(F)(F)C1` the half-life was 3.65 h (male CD-1 mouse, brain; intraperitoneal, 40 mg/kg).
With `Cc1cc(-c2ccnc3[nH]cc(F)c23)cc(F)c1[C@@]1(O)[C@H](C)CN(C2CCS(=O)(=O)CC2)C[C@@H]1C` the half-life was 2.6 h (male CD-1 mouse, plasma; intravenous, 1 mg/kg).
The half-life of `COCC(=O)N1CCc2[nH]c3c(Cl)c(Cl)ccc3c2[C@@H]1C` is reported as 0.653 h (C57BL/6 mouse, blood; intravenous, 1 mg/kg).
For `Cc1cc(-c2ccnc3[nH]cc(F)c23)cc(F)c1[C@@]1(O)[C@H](C)CN(C(=O)CN)C[C@@H]1C`, the half-life was 9 h (male CD-1 mouse, plasma; intravenous, 1 mg/kg).
With `Cc1ncsc1-c1ccc([C@H](CC(=O)N2CCN(c3ccc(C#Cc4ccc(C(=O)N5CCC(n6cc(-c7ccc8c(c7)CCN8C(=O)Cc7cccc(OC(F)(F)F)c7)c7c(N)ncnc76)CC5)cc4)cn3)CC2)NC(=O)[C@@H]2C[C@@H](O)CN2C(=O)[C@@H](NC(=O)C2(F)CC2)C(C)(C)C)cc1` the half-life was 7.3 h (male C57BL/6 mouse, plasma; intravenous, 1 mg/kg).
For `COC1=CC(c2ccc[nH]2)=N/C1=C\c1cc(Cc2ccc(OC(F)(F)F)cc2)c(C)[nH]1.Cl`, the half-life was 58.3 h (male CD-1 mouse, liver; oral, 40 mg/kg, single dose).
With `Cc1ncsc1-c1ccc([C@H](C)NC(=O)[C@@H]2C[C@@H](O)CN2C(=O)[C@@H](NC(=O)CCc2ccc(C#Cc3ccc(C(=O)NCCCn4cc(-c5ccc6c(c5)CCN6C(=O)Cc5cccc(OC(F)(F)F)c5)c5c(N)ncnc54)cc3)cn2)C(C)(C)C)cc1` the half-life was 4.6 h (male C57BL/6 mouse, plasma; intravenous, 1 mg/kg).
`CCCC[C@@H](NC(=O)[C@@H](Cc1cn(C(=O)OC)c2ccccc12)NC(=O)[C@H](CC(C)(C)C)NC(=O)N1[C@H](C)CCC[C@@H]1C)C(=O)O` has a half-life of 0.68 h (male CD-1 mouse, plasma; intravenous, 3 mg/kg).
For `Cc1ccc(N(c2ccc(NC(=O)CN(C)c3ccccc3N3CCCC3=O)cc2)C(C)C)cc1`, the half-life was 1.48 h (male CD-1 mouse, plasma; oral, 20 mg/kg).
The half-life of `COc1cc(C2C3=C(COC3=O)N(CCO)c3cc4c(cc32)CCC4)cc(OC)c1OC` (stereo not drawn) is reported as 5.2 h (female C57BL/6 mouse, plasma; intraperitoneal, 50 mg/kg).
The half-life of `COc1ccc(C[C@H](NC(=O)[C@H](C)NC(=O)CN2CCOCC2)C(=O)N[C@@H](Cc2ccccc2)C(=O)C2(C)CO2)cc1` (stereo in doubt) is reported as 7.9 h (mouse, plasma; intravenous, 20 mg/kg, single dose).
The half-life of `CC(C)(C)c1sc2ncnc(Oc3c(F)cccc3OC(F)(F)F)c2c1-c1ccc(Cl)cc1` is reported as 2.49 h (mouse, plasma; intravenous, 1 mg/kg).
With `NCc1ccc(-c2nn(Cc3ccncc3)c3ccccc23)o1` the half-life was 1.75 h (male CD-1 mouse, plasma; oral, 10 mg/kg).
The half-life of `Cl.Fc1ccc(Oc2ccc(Nc3ccc4ncc(OCC5CCNCC5)nc4c3)cc2)cc1` is reported as over 40 h (SCID mouse, plasma; intraperitoneal, 50 mg/kg).
For `OCc1ccc(-c2nn(Cc3ccccc3)c3ccccc23)o1`, the half-life was 1.86 h (male CD-1 mouse, plasma; oral, 10 mg/kg).
`Cc1ccc(CCC(=O)Nc2nnc(S(N)(=O)=O)s2)cc1` has a half-life of 4.64 h (male BALB/c mouse, plasma; oral, 20 mg/kg).
For `O=C1CCC(N2Cc3cc(C4CCN(Cc5ccccc5)CC4)ccc3C2=O)C(=O)N1` (stereo not drawn), the half-life was 1.28 h (male CD-1 mouse, plasma; oral, 3 mg/kg).
For `NCc1ccc(-c2nn(Cc3ccccc3)c3ccccc23)o1`, the half-life was 1.74 h (male CD-1 mouse, plasma; oral, 10 mg/kg).
`COC1=CC(c2ccc[nH]2)=N/C1=C\c1[nH]c(Cc2ccc(OC(F)(F)F)cc2)cc1Cc1ccc(OC(F)(F)F)cc1` gave a half-life of 7.62 h (male CD-1 mouse, liver; oral, 40 mg/kg, single dose).
For `Cc1ncsc1-c1ccc([C@H](C)NC(=O)[C@@H]2C[C@@H](O)CN2C(=O)[C@@H](NC(=O)CCCCCCCCC(=O)N2CCC(n3cc(-c4ccc5c(c4)CCN5C(=O)Cc4cccc(OC(F)(F)F)c4)c4c(N)ncnc43)CC2)C(C)(C)C)cc1`, the half-life was 3.1 h (male C57BL/6 mouse, plasma; intravenous, 1 mg/kg).
